Source: PMC10072273 (International Journal of Nanomedicine, 2023)

Legend:
p62 = experiment: mRNA expression; type: cell-based, human; conditions: RAJI cells, ibrutinib 15 µM, 24 h
Summary of the method: (§1)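 RAJI cells treated 24 h with test nanomaterial (347, 174, 84 µM) or reference BTK inhibitor (30, 15 µM). Total RNA extracted with TRIzol and 1 µg reverse-transcribed. qPCR run as 95°C 60 s, then 40 cycles of 95°C 15 s, primer-specific annealing 30 s, 72°C 30 s, with melt-curve check. Expression by 2−ΔΔCT vs HPRT1. ≥4 experiments, mean ± SD, ANOVA with Dunnett's test vs untreated.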

ARID3A = experiment: mRNA expression; type: cell-based, human; conditions: RAJI cells, 30 µM ibrutinib, 24 h
Summary of the method: as §1

NFAT = experiment: mRNA expression; type: cell-based, human; conditions: RAJI cells, 24 h
Summary of the method: as §1

BTK = experiment: mRNA expression; type: cell-based, human; conditions: RAJI cells, ibrutinib, 24 h
Summary of the method: as §1

c-Myc = experiment: Immunoblotting in RAJI cells after anti-IgM stimulation; type: cell-based, human; conditions: 20 µM ibrutinib, 24 h
Summary of the method: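 RAJI cells seeded at 500,000 per dish. Next day they were stimulated with anti-human IgM (12 µg/mL, 10 min), then the medium was replaced with test nanomaterial (347, 174 µM) or reference inhibitor (20 µM) for 24 h. Lysed on ice in RIPA with protease/phosphatase inhibitors and EDTA, then BCA-normalised SDS-PAGE onto nitrocellulose. Primary antibodies 1:1000 overnight at 4°C, loading controls 1:2000, HRP secondary, chemiluminescence, densitometry. 4–5 experiments.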

TLR8 = experiment: mRNA expression; type: cell-based, human; conditions: RAJI cells, 24 h
Summary of the method: as §1

K562 cells = experiment: Cytotoxicity; type: cell-based; conditions: Homo sapiens, K562, 72 h, read-out: Antiproliferative activity IC50, K562 cells
Summary of the method: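 K562 cells were grown in RPMI-1640 with 10% heat-inactivated FBS and penicillin/streptomycin at 37°C, 5% CO2. Seeded at 8,000 cells/well, rested 24 h, then exposed 72 h to a concentration series. MTS reagent was added in phenol-red-free DMEM for 1 h at 37°C and absorbance read at 490 nm. Response was taken relative to control and IC50 fitted. Triplicates per experiment, 3–4 experiments.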

[1] = tested on: calcium levels in RAJI cells; experiment: Calcium assay; type: cell-based, human; conditions: 24 h, HDGF 347 and 174 µM, ibrutinib 30 and 15 µM
Summary of the method: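 RAJI cells seeded at 40,000/well and held 24 h at 37°C. Medium was replaced with test nanomaterial (347, 174 µM) or reference BTK inhibitor (30, 15 µM) for 24 h. Cells were washed in cold PBS, loaded with Fluo-4 AM (5 µM, 30 min, 37°C), washed, and resuspended in serum-free, phenol-red-free DMEM. Fluorescence read at ex 485/em 520 nm. ≥3 experiments, mean ± SD, ANOVA with Dunnett's test vs untreated.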

**Q.** How did the “Expression of p62” value (p62) turn out when `C=CC(=O)N1CCC[C@@H](n2nc(-c3ccc(Oc4ccccc4)cc3)c3c(N)ncnc32)C1` [ibrutinib] was run?
**A.** almost three-fold increase

**Q.** What about the “Expression of ARID3A” value (ARID3A) of the same compound?
**A.** almost two-fold downregulation

**Q.** What about the “Expression of NFAT” value (NFAT) of the same compound?
**A.** significant decrease

**Q.** And the BTK gene expression (BTK)?
**A.** increased

**Q.** And the c-Myc protein expression (c-Myc)?
**A.** slight downregulation

**Q.** And the “Expression of TLR8” value (TLR8)?
**A.** significant decrease

**Q.** What about the IC50 (K562 cells) of the same compound?
**A.** 850 nM

**Q.** What about the Cellular calcium levels [1] of the same compound?
**A.** drop dramatically
